Data as given in PubChem BioAssay AID624466 (The Scripps Research Institute Molecular Screening Center, 2012).
The campaign covered roughly 360,000 compounds. About 5,400 (1.5%) were called active. This excerpt belongs to a sample that is enriched for actives. Values without a mark were called inactive.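 The calls were made as follows: active = inhibition above a per-plate cutoff, the mean inhibition of test compounds on that plate plus 3 SD (cut at about 49% in these data); inactive = the rest.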

Target: Trace amine-associated receptor 1 (Homo sapiens) (UniProt Q96RJ0)
Sequence (Q96RJ0 whole entry, looked up): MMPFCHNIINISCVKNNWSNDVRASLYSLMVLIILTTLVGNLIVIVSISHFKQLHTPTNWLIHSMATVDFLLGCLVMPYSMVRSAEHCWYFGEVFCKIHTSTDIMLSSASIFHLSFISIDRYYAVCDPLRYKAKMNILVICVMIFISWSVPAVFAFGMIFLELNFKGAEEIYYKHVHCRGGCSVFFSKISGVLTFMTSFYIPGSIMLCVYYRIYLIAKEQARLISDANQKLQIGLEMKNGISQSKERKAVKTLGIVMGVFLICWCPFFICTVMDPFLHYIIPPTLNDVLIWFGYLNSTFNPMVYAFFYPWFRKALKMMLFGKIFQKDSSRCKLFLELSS
Assay: human TAAR1 antagonists, primary screen, Fluo-8 calcium fluorescence, CHO RD-HGA16 cells (AID 624466);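 also: 0% = DMSO plus EC80 beta-PEA response and 100% = DMSO alone without agonist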
Conditions: CHO RD-HGA16 TAAR1, Fluo-8 calcium fluorescence, antagonist; at 3 µM; stronger effect = higher value
Summary of the method: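 Test system: RD-HGA16 CHO cells with stable hTAAR1 and Gα16 / Probe or stimulus: EC80 β-phenethylamine stimulus / Times: seeding 17-24 h prior, 75-min 37 °C, 30-min RT dye loading / Detection: Fluo-8 calcium-sensitive fluorescence / Read-out basis: % inhibition scaled between DMSO and EC80 PEA controls / Repeats: singlicate, one well per test compound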

SMILES | inhibition
O=C(NCc1ccccc1)C1c2ccccc2OCC(=O)N1CCCN1CCOCC1 (centres undefined) | -17.4%
O=S1(=O)CC(N2CCN(Cc3ccccc3F)CC2)CN1Cc1cn(Cc2ccccc2)nn1 (centres undefined) | -11.1%
CCCCCCCCN1C(=O)[C@H](CC(=O)NCC23CC4CC(CC(C4)C2)C3)C[C@@]2(C(=O)OC)CCCCC=C12 | -15.3%
O=C(Nc1ccc(CSc2ccccc2)cc1)c1ccc(CN2CCOCC2)cc1 | 29.6%
Cc1ccc(SCc2c(C(=O)N/N=C/c3cccnc3)nnn2-c2nonc2N)cc1 | 63.7% (active)
Cn1c(C(=O)NCCN2CCc3ccccc3C2)cc2c(=O)[nH]c3ccccc3c21 | 4.74%
c1ccc(C(=NNc2nc3ccccc3s2)c2ccccn2)cc1 | 53.9% (active)
O=C(Nc1cc(Br)ccc1F)c1nc[nH]c1C(=O)NCc1ccccc1 | -18.3%
C[C@H](O)[C@@H]1CN2CCc3ccc(-c4ccc5c(c4)OCO5)cc3[C@@H]2C[C@@H]1N(C)C(=O)C1CCCCC1 | -24.1%
CCCCCn1nnnc1-c1nc2cc3ccccc3cc2[nH]c1=O | 21.1%
CCOC(=O)C1=C(NC(=S)NC(=O)c2ccccc2)c2ccccc2CC1(C)C | 59.3% (active)
CNC(=O)c1ccsc1NC(=O)c1ccc(S(=O)(=O)N2CCc3ccccc32)cc1 | 62.9% (active)
CCCCn1nc(C(=O)Nc2cccc(C(=O)NC3CC3)c2)c2ccccc2c1=O | 48.7% (active)
Cc1cc(Cl)ccc1OCCCC(=O)NCc1ccncc1 | 3.15%
C=CCn1c(SCC(=O)CC(=O)OCC)nc2cc(C(=O)N3CCC(C(N)=O)CC3)ccc2c1=O | -12.6%
NS(=O)(=O)c1ccc(CNC(=O)c2cccc(S(=O)(=O)N3CCc4ccccc43)c2)cc1 | -6.37%
Cc1nn(-c2ccccc2)c(C)c1NC(=O)CCl | -8.39%
CCOC(=O)[C@]12CCCC=C1N(Cc1ccc3c(c1)OCO3)C(=O)[C@H](CC(=O)NCc1cccs1)C2 | -12.1%
C[N+](C)(C)CCNC(=O)c1c[nH]c2ccccc12 | -17.1%
O=C(c1ccccc1)c1ccc(OC(=O)N2CCCC2)cc1 | 0.6%
NC(=O)C1CCN(C(=O)c2ccc3c(=O)n(Cc4cccc(Br)c4)c(=S)[nH]c3c2)CC1 | -0.46%
COc1cc(C#Cc2ccc3cc(CCCO)oc(=O)c3c2)cc(OC)c1 | 26.9%
Cc1ccccc1NC(=O)Cc1nc(COC(=O)CNC(=O)c2ccc(Cl)cc2Cl)cs1 | -26.5%
O=C(Cn1cnc2ccccc2c1=O)NCC1COc2ccccc2O1 (centres undefined) | -0.58%
COc1ccc(N(CC(=O)Nc2cc(OC)ccc2OC)S(=O)(=O)c2c(C)noc2C)cc1 | 4.12%
Cn1c(C(=O)NCCc2ccsc2)cc2c(=O)n(C)c3ccccc3c21 | 57.4% (active)
Cc1nc2ccccc2n1CC(=O)N/N=C/c1cccs1 | 56.9% (active)
Cc1cccc(C(=O)Nc2ccc(C(=O)/C=C/c3cccs3)cc2)c1 | 59.9% (active)
O=C(NCCN1CCOCC1)/C(=C/c1ccc(F)cc1)NC(=O)c1ccccc1 | 1.45%
Nc1ncnc2c1ncn2C1OC(CO)CC1O (centres undefined) | -14.9%
